For assay [1], the system named is HCT-116. Put plainly: Cytotoxicity against human HCT116 cells after 72 hrs by MTS assay. The assay is classed as functional, cell-based. The settings on record: HCT-116, 72 h. In short, it runs like this:
(§1)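 Cells grown in RPMI 1640 with 5 mM HEPES and 10% FBS; HCT116/VM46 is a multidrug-resistant subline of HCT116. Seeded in microtiter plates, compound added 24 h later as serial dilutions, then 72 h at 37 °C. MTS plus phenazine methosulfate added, absorbance read at 492 nm as viable-cell measure; IC50 reported.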
Background: Tetrazolium dyes change colour on reduction, which living cells bring about.

In assay [2] the test system is HCT-116. Put plainly: Cytotoxicity against VM46-resistant human HCT116 cells overexpressing P-gp after 72 hrs by MTS assay. The following applies: HCT-116, 72 h. The assay is classed as functional, cell-based. An outline of the steps: as §1
Assay [3] has as its system A2780. Briefly: Cytotoxicity against human A2780 cells after 72 hrs by MTS assay. The assay is classed as functional, cell-based. The following applies: A2780, 72 h. An outline of the steps: as §1
The subject of a further assay is SK-BR-3. Briefly: Cytotoxicity against human SKBR3 cells after 72 hrs by MTS assay. The assay is classed as functional, cell-based. The settings on record: SK-BR-3, 72 h. An outline of the steps:
as §1

Assay [4] concerns HCT-116. Briefly: Ratio of IC50 for VM46-resistant human HCT116 cells overexpressing P-gp to IC50 for human HCT116 cells. The assay is classed as functional.
The subject of assay [5] is A2780. Briefly: Induction of apoptosis in human A2780 cells at 1.3 uM after 24 hrs by TUNEL assay. The assay is classed as functional. In short, it runs like this: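 A2780 cells seeded in six-well plates, treated the next day for 24 h, then collected. Apoptosis scored by TUNEL assay read by flow cytometry, with doublet discrimination gates during acquisition and analysis; apoptosis expressed as fold induction.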

In assay [6] the test system is A2780. Briefly: Cell cycle arrest in human A2780 cells assessed as accumulation at G2/M phase at 1.3 uM after 24 hrs by flow cytometry analysis. The assay is classed as functional, cell-based. An outline of the steps: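 A2780 cells seeded in six-well plates, compound added next day for 24 h. Cells trypsinized, fixed overnight in 80% ethanol at -20 °C, PBS-washed, stained 1 h at RT with propidium iodide (50 µg/mL) and RNase (10 µg/mL). Flow cytometry; G0/G1, S and G2-M fractions calculated from DNA histograms.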
(In general: A flow cytometer gives signals particle by particle.)

The species entered for a further assay is Bos taurus. Briefly: Inhibition of GTP-induced calf brain tubulin polymerization at 10 uM. In short, it runs like this: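 Twice-cycled calf brain tubulin in 100 mM MES pH 6.6, 1 mM EGTA, 0.5 mM MgCl2, preincubated with compound. Polymerization started with 500 µM GTP; absorbance at 350 nm read every 36 s in cuvettes held at 37 °C.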

pIC50: −log10 of the molar value. Calls of active or inactive are those of the source. The rule behind the calls is not given here.

In general, pIC50 refers to the IC50 on a negative log10 scale, so that one unit is a factor of ten. Read a low pIC50 as a large IC50. The inhibition is the relative decrease from the control value, in per cent. Read a high inhibition as strong suppression. On to `CC[C@@H](C)[C@@H]1NC(=O)[C@@H]2CCCN2C(=O)[C@@H](NC(=O)[C@@H]2CCCN2C(=O)[C@@H](COC)NS(=O)(=O)[O-])COC(=O)/C(C)=C\C(C)=C\c2csc(n2)[C@H](Cc2ccc(O)cc2)NC(=O)C1=O.[Na+]` [SCLERITODERMIN A], for which the pIC50 with HCT-116 [1] is 5.72; with HCT-116 [2] it was 5.25; in the assay with A2780 [3], 6.03; in the assay with SK-BR-3, 6.17. For the same molecule, the “Ratio IC50” value with HCT-116 [4] is reported as 2.9. The “fold change (FC)” value with A2780 [5] worked out at 5.5. Also, the outcome in the assay with A2780 [6] was Active. In the assay filed under Bos taurus, the inhibition is 50%.

For `CC[C@]1(O)C[C@@H]2CN(CCc3c([nH]c4ccccc34)[C@@](C(=O)OC)(c3cc4c(cc3OC)N(C)[C@H]3[C@@](O)(C(=O)OC)[C@H](OC(C)=O)[C@]5(CC)C=CCN6CC[C@]43[C@@H]65)C2)C1` [VINBLASTINE], the pIC50 in the assay with HCT-116 [1] is 8.52; in the assay with HCT-116 [2], 6.87; in the assay on A2780 [3], 8.30; in the assay on SK-BR-3, 7.14. For the same molecule, the “Ratio IC50” value in the assay on HCT-116 [4] is recorded as 45.

(Values after ChEMBL document CHEMBL1146517, “Scleritodermin A, a cytotoxic cyclic peptide from the lithistid sponge Scleritoderma nodosum” (J Nat Prod, 2004).)
